Reference: ChEMBL document CHEMBL5532699, “Design, docking optimization, and evaluation of biotin-PEG4-1,8-naphthalimide as a potent and safe antitumor agent with dual targeting of ferroptosis and DNA” (RSC Med Chem, 2024)
Activity calls are given as the source filed them. The rule behind the calls is not given here.

Assays:
MGC-803 [1] = experiment: Induction of cell cycle arrest in human MGC-803 cells assessed as accumulation of cells at G2/M phase at 50 uM incubated for 24 hrs by PI staining based flow cytometry (Rvb=12.91%); type: functional
MGC-803 [2] = experiment: Antiproliferative activity against human MGC-803 cells incubated for 48 hrs by MTT assay; type: functional, cell-based; conditions: MGC-803, 48 h
Method in brief: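 Cells kept as monolayers in DMEM with 10% FBS, streptomycin and penicillin, 37°C, 5% CO₂. Exponentially growing cells seeded in 96-well plates, exposed 48 h, then MTT (10 mg/mL stock) for 4 h at 37°C. Medium removed, formazan dissolved in DMSO, OD read at 490 nm. Five wells per condition; each cell line run three times.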

T-24 = experiment: Antiproliferative activity against human T24 cells incubated for 48 hrs by MTT assay; type: functional, cell-based; conditions: T-24, 48 h
Method in brief: (§1)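 Monolayer cells in DMEM with 10% FBS, penicillin and streptomycin, 37°C, 5% CO2. Exponentially growing cells were seeded in 96-well plates and exposed to compound for 48 h. MTT was then added for 4 h at 37°C. Medium was removed, formazan dissolved in DMSO, and OD read at 490 nm. Each plate had five replicate wells, and assays were repeated three times per line.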

HCT-116 = experiment: Antiproliferative activity against human HCT-116 cells incubated for 48 hrs by MTT assay; type: functional, cell-based; conditions: HCT-116, 48 h; method in brief: as §1
[3] = Cytotoxicity against HK-2 cells incubated for 48 hrs by MTT assay; type: toxicity, cell-based; conditions: human; method in brief: as §1
[4] = Cytotoxicity against HUVEC cells incubated for 48 hrs by MTT assay; type: toxicity, cell-based; conditions: human; method in brief: as §1
[5] = Metabolic stability in male CD-1 mouse liver microsomes assessed as half life at 2 uM incubated for 60 min in the presence of NADPH by LC-MS/MS analysis; type: ADME, Microsome
Method in brief: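 Male CD-1 mouse liver microsomes at 0.5 mg/mL final in 100 mM phosphate buffer, pH 7.4. Mixture was preincubated with 1 mM NADPH (PBS only for the negative control) for 10 min at 37°C. Reaction was started with test compound at 2 µM final. Aliquots were taken at 0.5, 15, 30, 45 and 60 min into cold methanol with internal standard, centrifuged, and the supernatant analysed by LC-MS/MS.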

[6] = Toxicity in nude mouse xenografted with human MGC-803 cells assessed as reduction in body weight at 24 to 48 mg/kg, ip administered once every two days for 21 days; type: organism-based; conditions: in vivo, 504 h, dose 24-48 mg/kg, time 21 day
Method in brief: (§2)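 1×10^6 tumor cells injected s.c. into the right flank of nude mice. At mean tumor volume 60–80 mm³, animals randomized to vehicle or treatment groups (n = 6). Compound in 5% v/v DMSO/saline given i.p. every 2 days. Tumor size and weight recorded; volume = lw²/2 from length and width. Body weight tracked as the systemic toxicity index.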

[7] = Toxicity in nude mouse xenografted with human MGC-803 cells assessed as pathological changes in heart at 12 to 48 mg/kg, ip administered once every two days for 21 days by H and E staining based analysis; type: organism-based; conditions: in vivo, 504 h, dose 12-48 mg/kg, time 21 day
Method in brief: (§3)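 Nude mice carrying s.c. xenografts (1×10^6 cells, right flank) randomized at 60–80 mm³ (n = 6), dosed i.p. every 2 days in 5% v/v DMSO/saline. Major organs examined by H&E staining at 200× magnification.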

[8] = Toxicity in nude mouse xenografted with human U-251 cells assessed as pathological changes in heart at 24 to 48 mg/kg, ip administered once every two days for 21 days by H and E staining based analysis; type: organism-based; conditions: in vivo, 504 h, dose 24-48 mg/kg, time 21 day; method in brief: as §3
[9] = Toxicity in nude mouse xenografted with human U-251 cells assessed as pathological changes in liver at 24 to 48 mg/kg, ip administered once every two days for 21 days by H and E staining based analysis; type: organism-based; conditions: in vivo, 504 h, dose 24-48 mg/kg, time 21 day; method in brief: as §3
MGC-803 [10] = experiment: Induction of DNA damage in human MGC-803 cells assessed as appearance of long DNA tails at 25 to 100 uM incubated for 24 hrs by comet assay; type: functional, cell-based; conditions: dose 25-100 µM
Method in brief: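 MGC-803 cells exposed 25, 50 or 100 μM for 24 h, mixed 1:8 with low-melt agarose on comet slides, held 1 day at 4°C in dark, lysed 2 h at 4°C. Alkaline unwinding (1 mM EDTA, 300 mM NaOH, pH >13) 45 min at 4°C; electrophoresis in 1 mM EDTA/200 mM NaOH at 25 V, 30 min. Washed in Tris-HCl pH 7.5, PI-stained, imaged by fluorescence microscopy.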

MGC-803 [11] = experiment: Induction of DNA damage in human MGC-803 cells assessed as increase in phosphorylated H2AX protein level at Ser139 residue at 25 to 50 uM incubated for 24 hrs by Western blot analysis; type: functional, cell-based; conditions: dose 25-50 µM
Method in brief: (§4)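 MGC-803 cells treated 25 or 50 μM for 24 h, lysed in ice-cold 1% SDS/Tris-HCl pH 7.5 buffer with EDTA, NaCl and protease inhibitors, spun 12,000g 18 min. Protein quantified by BCA; 40–50 μg resolved on 10% SDS-PAGE, transferred to PVDF, milk-blocked 2 h, primary antibody overnight, HRP secondary 1 h at RT. ECL detection with densitometry.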

MGC-803 [12] = experiment: Induction of cell cycle arrest in human MGC-803 cells assessed as accumulation of cells at G2/M phase at 25 uM incubated for 24 hrs by PI staining based flow cytometry (Rvb=12.91%); type: functional
MGC-803 [13] = experiment: Induction of cell cycle arrest in human MGC-803 cells assessed as accumulation of cells at G2/M phase at 100 uM incubated for 24 hrs by PI staining based flow cytometry (Rvb=12.91%); type: functional
MGC-803 [14] = experiment: Induction of cell cycle arrest in human MGC-803 cells assessed as accumulation of cells at S phase at 100 uM incubated for 24 hrs by PI staining based flow cytometry (Rvb=28.00%); type: functional
MGC-803 [15] = experiment: Induction of cell cycle arrest at S phase in human MGC-803 cells assessed as decrease in cyclin E1 protein expression level at 25 to 50 uM incubated for 24 hrs by Western blot analysis; type: functional, cell-based; conditions: dose 25-50 µM; method in brief: as §4
MGC-803 [16] = experiment: Induction of ferroptosis in human MGC-803 cells assessed as increase in intracellular lipid peroxide and ROS level by measuring increase in green fluorescence intensity at 50 uM incubated for 24 hrs by BODIPY 581/591 C11 staining based confocal microscopic analysis; type: functional, cell-based
MGC-803 [17] = experiment: Induction of ferroptosis in human MGC-803 cells assessed as increase in intracellular iron level incubated for 24 hrs by FerroOrange staining based confocal microscopic analysis; type: functional, cell-based; conditions: dose 25-50 µM
MGC-803 [18] = experiment: Induction of ferroptosis in human MGC-803 cells assessed as appearance of smaller mitochondria at 5 uM incubated for 24 hrs by TEM analysis; type: functional, cell-based
Method in brief: (§5)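 Cell samples prefixed in 3% glutaraldehyde, postfixed in 1% osmium tetroxide, dehydrated through graded acetone (30–100%), embedded in Epon812, cut into 60–90 nm ultrathin sections on copper grids, stained with uranyl acetate 10–15 min and lead citrate 1–2 min at room temperature, examined by TEM.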

[19] = Toxicity in nude mouse xenografted with human MGC-803 cells assessed as effect on animal behavior at 24 to 48 mg/kg, ip administered once every two days for 21 days; type: organism-based; conditions: in vivo, 504 h, dose 24-48 mg/kg, time 21 day; method in brief: as §2
MGC-803 [20] = experiment: Induction of ferroptosis in human MGC-803 cells assessed as increase in mitochondrial membrane density at 5 uM incubated for 24 hrs by TEM analysis; type: functional, cell-based; method in brief: as §5

IC50 (MGC-803 [2]): > 50 µM
IC50 (HCT-116): > 50 µM
half-life at 2 µM [5]: 36.6 min
Structure (SMILES): CN(C)CCN1C(=O)c2cccc3c(N4CCN(C(=O)CCOCCOCCOCCOCCNC(=O)CCCCC5SCC6NC(=O)NC65)CC4)ccc(c23)C1=O (configuration not stated)
Activity (MGC-803 [1]): 26.25%
IC50 (T-24): > 50 µM
IC50 at 48 h [3]: > 50 µM
IC50 at 48 h [4]: > 50 µM
Activity [6]: Non-Toxic
Activity [7]: Non-Toxic
Activity [8]: Non-Toxic
Activity [9]: Non-Toxic
Activity (MGC-803 [10]): Active
Activity (MGC-803 [11]): Active
Activity (MGC-803 [12]): 23.3%
Activity (MGC-803 [13]): 18.57%
Activity (MGC-803 [14]): 41.72%
Activity (MGC-803 [15]): Active
Activity (MGC-803 [16]): Active
Activity (MGC-803 [17]): Dose-Dependent Effect
Activity (MGC-803 [18]): Active
Activity [19]: Non-Toxic
Activity (MGC-803 [20]): Active
